A selection: hits, their analogues and other compounds. The true share with any hit is near 3.9%.
TAAR1 agonist = human TAAR1 agonism | Q96RJ0 | CHO RD-HGA16 TAAR1, Fluo-8 calcium fluorescence; vehicle wells 0%, saturating PEA agonist 100% | activation, % at 3 µM | 0.99% of 360,000 active;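 active = activation above the mean activation of all test compounds in the run plus 3 SD, cut at about 38% in these data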
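Assay system – CHO-derived RD-HGA16 cells with stable Gα16 and human TAAR1 · Compound dosing – one-point dosing at 3 µM (nominal) · Incubation – 17-24 h seeding, 75 min 37 °C dye, 30 min RT · Measured by – kinetic Fluo-8 calcium fluorescence · Control set – DMSO vehicle as 0%, PEA at EC100 as 100% · Repeats – single well for each compound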
ANO1 block = blocks the mouse calcium-activated chloride channel TMEM16A. Q8BHY3. HEK293 TMEM16A/YFP iodide influx fluorescence, ionomycin. 1.2% of 310,000 active. AID 588511. normalized B-score (activity score, 25-100; higher = stronger inhibition) at 10 µM;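 active = ratio plate-corrected score three or more library SD toward inhibition, starting fluorescence score within five deviations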;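 also: score derived from kinetic fluorescence span divided by baseline fluorescence per well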
Target sequence (Q8BHY3 whole entry, looked up): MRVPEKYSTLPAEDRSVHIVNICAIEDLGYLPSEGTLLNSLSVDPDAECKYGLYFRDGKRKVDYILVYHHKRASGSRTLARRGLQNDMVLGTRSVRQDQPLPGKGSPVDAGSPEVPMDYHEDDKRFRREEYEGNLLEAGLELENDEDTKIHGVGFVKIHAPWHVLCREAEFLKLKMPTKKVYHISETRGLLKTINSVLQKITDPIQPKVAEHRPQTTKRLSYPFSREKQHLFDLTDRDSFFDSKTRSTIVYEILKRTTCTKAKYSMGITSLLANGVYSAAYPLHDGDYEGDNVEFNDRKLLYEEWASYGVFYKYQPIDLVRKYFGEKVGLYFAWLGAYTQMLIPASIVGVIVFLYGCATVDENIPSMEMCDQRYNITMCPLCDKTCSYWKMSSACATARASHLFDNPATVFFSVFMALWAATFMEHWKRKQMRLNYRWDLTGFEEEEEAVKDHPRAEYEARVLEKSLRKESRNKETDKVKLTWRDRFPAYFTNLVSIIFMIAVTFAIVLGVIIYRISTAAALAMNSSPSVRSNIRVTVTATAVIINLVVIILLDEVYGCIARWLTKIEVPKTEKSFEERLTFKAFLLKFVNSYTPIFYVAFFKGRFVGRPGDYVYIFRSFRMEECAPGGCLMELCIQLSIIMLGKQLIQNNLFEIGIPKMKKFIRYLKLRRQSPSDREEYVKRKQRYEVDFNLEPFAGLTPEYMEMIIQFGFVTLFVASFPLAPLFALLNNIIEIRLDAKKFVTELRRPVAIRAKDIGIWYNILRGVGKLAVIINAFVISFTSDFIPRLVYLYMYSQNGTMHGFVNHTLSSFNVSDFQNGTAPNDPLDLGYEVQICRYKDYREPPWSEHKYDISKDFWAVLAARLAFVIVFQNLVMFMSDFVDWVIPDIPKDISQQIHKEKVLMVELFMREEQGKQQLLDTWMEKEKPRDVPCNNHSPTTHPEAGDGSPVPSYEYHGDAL
TAAR1 antag = antagonists of human TAAR1; CHO RD-HGA16 TAAR1, Fluo-8 calcium fluorescence, antagonist; 1.5% of 360,000 active; inhibition, % at 3 µM; Q96RJ0;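 active = inhibition above a per-plate cutoff, the mean inhibition of test compounds on that plate plus 3 SD, cut at about 49% in these data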;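 also: 0% = DMSO plus EC80 beta-PEA response and 100% = DMSO alone without agonist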
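Test system: RD-HGA16 CHO cells with stable hTAAR1 and Gα16 / Probe or stimulus: EC80 β-phenethylamine stimulus / Times: seeding 17-24 h prior, 75-min 37 °C, 30-min RT dye loading / Detection: Fluo-8 calcium-sensitive fluorescence / Read-out basis: % inhibition scaled between DMSO and EC80 PEA controls / Repeats: singlicate, one well per test compound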
ANO1 activ = activators or potentiators of mouse TMEM16A chloride channel; HEK293 TMEM16A/YFP-H148Q/I152L, iodide quench fluorescence; active compounds read low; 0.3% of 340,000 active; Q8BHY3; B-score at 10 µM; AID 623877;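 active = fluorescence-ratio B-score plate-corrected deviation score at least 3 library SD below zero, with starting fluorescence score within 5 deviations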;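 also: channel opened by trigger with iodide after compound preincubation; score built on the fluorescence ratio of max minus min over baseline; more negative score means more quench and so TMEM16A activation or potentiation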
CRFBP-R2 agonist = CRF-BP/CRF-R2 complex agonism | HEK293 CRF-R2/CRF-BP, calcium dye fluorescence (FLIPR); percent of saturating CRF peptide response | activation, % at 13.2 µM | 0.46% of 350,000 active;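 active = activation of at least 50%, plus an integration ratio under a set limit after plate pattern correction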;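 also: plate controls were neutral control wells without compound for no effect and CRF at EC100 for full effect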
CRFR2-BP antag = blocks CRF-induced signaling of the CRF-BP/CRF-R2 complex; HEK293 CRF-R2/CRF-BP, CRF-induced calcium fluorescence; inhibition, % at 11.8 µM; 0.59% of 350,000 active; AID 588475;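 active = inhibition of the ligand-induced calcium signal above about 50% at the single tested concentration, limit read from the data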
The depositor's hits bear a star; i = inactive; nt = not tested or not shown.

SMILES	TAAR1 agonist	ANO1 block	TAAR1 antag	ANO1 activ	CRFBP-R2 agonist	CRFR2-BP antag
O=C(O)c1ccc(NC(=O)c2cn(-c3ccccc3)nc2-c2cccc(Cl)c2)cc1	6	i	52*	i	0	26
Cc1ccc(C(C(=O)NC(C)(C)C)N(Cc2ccccc2)C(=O)c2snc(C(N)=O)c2N)o1 (stereo not given)	8	i	38	i	0	3
CC1C/C(=N\NC(=O)c2ccc([N+](=O)[O-])cc2)CC(C)(C)C1 (stereo not given)	2	i	-22	i	5	72*
O=C1C(=O)N(C/C=C/c2ccccc2)c2ccccc21	-1	i	1	i	1	-24
O=C(NNC(=S)Nc1cccc(C(F)(F)F)c1)c1ccc(Cl)cc1Cl	4	i	8	i	54*	27
COc1ccc(-c2nnc(NC(=O)c3ccc(S(=O)(=O)N4COCC4(C)C)cc3)o2)cc1	15	i	4	i	0	-10
COCC1CCN(Cc2nc(-c3ccc4c(c3)OCO4)no2)C1 (stereo not given)	0	i	-9	i	203*	-163
COc1ccc(S(=O)(=O)NCCSc2ccc(C)cc2)cc1OC	3	i	-11	i	-3	3
O=[N+]([O-])c1c(Nc2ccc(O)cc2)cc(Cl)c2nonc12	-4	100*	63*	-8.3*	-2	67*
COC(=O)[C@]12CCCCC=C1N(CCc1ccc(OC)c(OC)c1)C(=O)[C@H](CC(=O)N1CCCCC1)C2	12	nt	52*	nt	nt	nt
CCOC(=O)N1CCC(NC(=O)c2ccc(Cl)cc2)CC1	1	i	-37	i	-5	-3
Cn1cnnc1SCC(=O)Nc1ccc2nc(SCc3cccc4ccccc34)sc2c1	42*	i	17	i	-3	20
CN(C)c1ccc(NC2=C(Cl)C(=O)c3ccccc3C2=O)cc1	3	i	66*	i	0	75*
COc1ccccc1CNS(=O)(=O)c1cc2c3c(c1)C(C)C(=O)N3CCC2 (stereo not given)	2	i	-15	i	-1	-3
COc1ccccc1-c1ccc(SCC(=O)N2CCOCC2)nn1	3	i	-24	i	-1	2
CC1=CN2C(=N)/C(=C/c3ccc([N+](=O)[O-])o3)C(=O)N=C2S1	22	i	25	i	56*	-112
COc1cccc(CN2C(=O)C(C)N(C(=O)c3c(F)cccc3F)c3ccccc32)c1 (stereo not given)	4	i	47	i	2	19
COc1cc(OC)c(NC(=O)c2sc3ncn(CC(=O)N4CCN(c5ccccn5)CC4)c(=O)c3c2C)cc1Cl	11	i	36	i	-2	-2
COc1ccc(-c2nn(-c3ccccc3)cc2/C=C2/SC(=S)N(CCC(=O)O)C2=O)c(C)c1	-1	i	-12	i	-1	52*
CSc1ccc(SC2CN(Cc3ccc(C)cc3)S(=O)(=O)C2)cc1 (stereo not given)	0	nt	-5	nt	nt	nt
Cc1ccccc1NC1=NC(=S)N(c2ccccc2)C12CCCCC2	1	i	-4	i	2	61*
O=C(Cc1cccc2ccccc12)Nc1ccc(N2CCOCC2)cc1	39*	i	12	i	2	11
O=C(COC(=O)c1cccc(OC(F)F)c1)NCC1CCCO1 (stereo not given)	1	nt	-2	i	2	3
O=C(CCCc1nc2ccccc2s1)NNC(=O)CCN1CCN(Cc2ccccc2)CC1	5	i	-16	-22*	-3	13
CC(=O)Nc1ccc(S(=O)(=O)N2c3ccccc3C(C)=CC2(C)C)cc1	6	i	-17	i	3	-2
SMILES	TAAR1 agonist	ANO1 block	TAAR1 antag	ANO1 activ	CRFBP-R2 agonist	CRFR2-BP antag
CN(C)S(=O)(=O)n1cnc([C@@H]2[C@H]3C(=O)OC[C@@H]3C[C@@]23N=CN(Cc2ccccc2)C3=O)c1	7	nt	4	i	3	-13
O=C(Nc1cccc2ccccc12)c1csc(COCCO)n1	2	nt	-23	nt	nt	nt
O=C1c2cccc3c([N+](=O)[O-])ccc(c23)C(=O)N1c1ccccn1	1	i	27	i	7	60*
O=C(NC(=S)Nc1ccc(F)cc1)c1ccc2c(c1)OCCO2	4	i	19	i	93*	-195
O=C(NCc1cccc(Cl)c1)C1CCC(=O)N(CC2CCCCC2)C1 (stereo not given)	3	i	-21	i	-4	86*
Cc1cc(OCC(=O)OC(C)C(=O)Nc2ccc(N3CCOCC3)cc2)ccc1Cl (stereo not given)	6	nt	5	i	-1	-11
O=C(NCCc1ccc(Cl)cc1)C1CCN(C(=O)N2CCOc3ccccc32)CC1	21	i	50*	i	0	26
C[C@@H](C(=O)CC(=O)OC(C)(C)C)[C@@H](O)c1c(F)cccc1Cl	2	i	-11	i	1	-3
Cc1nn(-c2ccc(Cl)nn2)c(=O)c2ccccc12	-1	i	-6	i	-3	-7
CCOc1ccc(NC(=O)Nc2ccc3c(c2)N(C)C(=O)CS3)cc1	13	i	52*	i	0	-1
NC(c1csc(NC(=O)Nc2cccc(Cl)c2)n1)C1CCCCC1 (stereo not given)	30	nt	30	nt	nt	nt
CCOC(=O)c1c(O)c(Cl)c(C)[nH]c1=O	0	i	-31	i	0	10
COc1cccc(NC(=S)NC(C)c2ccc(OC)c(OC)c2)c1 (stereo not given)	8	i	2	i	-1	0
COc1ccc2[nH]c3c(c2c1)CCN1C(=O)C(CC(=O)NCCc2ccccn2)C[C@H](C(=O)N2CCCCC2)[C@@]31C (stereo not given in full)	17	nt	-11	nt	-3	24
CCCN(CCC)S(=O)(=O)c1ccc(C(=O)Nc2nnc(-c3cc(OC)cc(OC)c3)o2)cc1	nt	100*	nt	i	1	2
c1ccc(Cn2nnnc2C(c2cccnc2)N2CCN(c3ccccc3)CC2)cc1 (stereo not given)	22	i	51*	i	2	-32
O=C(NCC(=O)N(c1ccccc1)C(C(=O)NC1CCCC1)c1ccncc1)c1ccco1 (stereo not given)	7	i	-5	-16*	0	12
COc1ccccc1OCc1cc(C(=O)NCc2ccc(N3CCCC3=O)cc2)no1	0	i	-3	i	-1	-1
C[C@H](NCc1c[nH]c2ccccc12)c1ccccc1	6	i	3	i	0	-10
O=C(Oc1ccc2c(=O)c(Oc3ccc4ccccc4c3)coc2c1)c1ccco1	2	i	-9	-5.9*	1	-9
